This is an account of results in ChEMBL document CHEMBL3352356, “N-tetradecylcarbamyl lipopeptides as novel agonists for Toll-like receptor 2” (J Med Chem, 2014).

Test [1] concerns the target Toll-like receptor 2 (Homo sapiens) (UniProt O60603). Put plainly: Activation of human TLR2 expressed in HEK293 cells assessed as IL-8 secretion after 48 hrs by ELISA.
Test [2] has as its system D1. Nature of the test: Immunostimulatory activity in C57BL/6 (H-2b) mouse D1 cells assessed as increase in IL-12p40 secretion at 30 pM to 30 nM after 24 hrs by ELISA/DC maturation assay. It counts as functional, cell-based. The method, boiled down:
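Cells were D1, a growth factor-dependent immature spleen-derived dendritic cell line from C57BL/6 (H-2b) mice. Compounds were titrated at 4 concentrations in complete IMDM, with about 40.000 cells per well. After 24 hours at 37°C, supernatant IL-12p40 was measured by ELISA. Assays were run in triplicate, with standard deviation shown.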
In general terms: An ELISA detects its analyte on a solid surface through an enzyme-linked reagent.

Test [3] addresses Toll-like receptor 2 (Homo sapiens) (UniProt O60603). Put plainly: Activation of human TLR2 expressed in HEK293 cells assessed as IL-8 secretion at 30 to 300 nM after 48 hrs by ELISA.

SMILES strings stand for the structures. Calls of active or inactive are those of the source. The calls are words filed in the database; no cut-off is given here.

Toll-like receptor 2 (Homo sapiens), sequence (O60603 whole entry): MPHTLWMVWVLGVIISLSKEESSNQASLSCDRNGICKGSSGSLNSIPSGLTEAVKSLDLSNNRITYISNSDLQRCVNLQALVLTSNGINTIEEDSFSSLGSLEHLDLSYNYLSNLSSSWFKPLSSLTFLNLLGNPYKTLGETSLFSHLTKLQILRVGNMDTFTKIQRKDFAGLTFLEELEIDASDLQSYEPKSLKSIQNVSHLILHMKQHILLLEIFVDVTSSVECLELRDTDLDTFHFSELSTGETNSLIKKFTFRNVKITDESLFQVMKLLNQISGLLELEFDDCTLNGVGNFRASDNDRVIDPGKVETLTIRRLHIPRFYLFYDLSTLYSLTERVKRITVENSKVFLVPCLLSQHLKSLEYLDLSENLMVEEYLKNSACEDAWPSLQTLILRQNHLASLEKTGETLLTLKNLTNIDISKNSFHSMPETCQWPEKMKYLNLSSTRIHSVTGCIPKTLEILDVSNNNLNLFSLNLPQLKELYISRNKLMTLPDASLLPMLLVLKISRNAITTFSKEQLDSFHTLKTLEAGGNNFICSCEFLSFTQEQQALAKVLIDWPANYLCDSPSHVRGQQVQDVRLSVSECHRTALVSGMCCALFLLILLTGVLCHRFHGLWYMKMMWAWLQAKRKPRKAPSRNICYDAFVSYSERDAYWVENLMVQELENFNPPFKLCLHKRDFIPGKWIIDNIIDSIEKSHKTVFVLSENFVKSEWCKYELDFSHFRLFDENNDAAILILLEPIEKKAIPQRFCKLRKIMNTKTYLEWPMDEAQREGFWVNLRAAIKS

For `C#CC[C@H](NC(=O)[C@H](CSCC(COC(=O)CCCCCCCCCCCCCCC)OC(=O)CCCCCCCCCCCCCCC)NC(=O)NCCCCCCCCCCCCCC)C(=O)N[C@@H](CCCCN)C(=O)N[C@@H](CCCCN)C(=O)N[C@@H](CCCCN)C(=O)N[C@@H](CCCCN)C(N)=O` (mixture of isomers), the Activity entry in test [1] is “Dose-dependent effect”. Also, the outcome in test [2] was Active.

As to `CCCCCCCCCCCCCCCC(=O)OCC(CSC[C@H](NC(=O)NCCCCCCCCCCCCCC)C(=O)N[C@@H](Cc1ccc2ccccc2c1)C(=O)N[C@@H](CCCCN)C(=O)N[C@@H](CCCCN)C(=O)N[C@@H](CCCCN)C(=O)N[C@@H](CCCCN)C(N)=O)OC(=O)CCCCCCCCCCCCCCC` (mixture of isomers), the outcome in test [3] and in test [2] was inactive.

As for `CCCCCCCCCCCCCCCC(=O)OCC(CSC[C@H](NC(=O)NCCCCCCCCCCCCCC)C(=O)NC[C@H](CCCCN)C(=O)N[C@@H](CCCCN)C(=O)N[C@@H](CCCCN)C(=O)N[C@@H](CCCCN)C(=O)N[C@@H](CCCCN)C(N)=O)OC(=O)CCCCCCCCCCCCCCC` (mixture of isomers), the outcome in test [3] and in test [2] was inactive.

Regarding `CCCCCCCCCCCCCCCC(=O)OCC(CSC[C@H](NC(=O)NCCCCCCCCCCCCCC)C(=O)N[C@H](C(=O)N[C@@H](CCCCN)C(=O)N[C@@H](CCCCN)C(=O)N[C@@H](CCCCN)C(=O)N[C@@H](CCCCN)C(N)=O)C(C)(C)S)OC(=O)CCCCCCCCCCCCCCC` (mixture of isomers), the Activity result in test [1] is “Dose-dependent effect”. Moreover, the outcome in test [2] was inactive.

With `CCCCCCCCCCCCCCCC(=O)OCC(CSC[C@H](NC(=O)NCCCCCCCCCCCCCC)C(=O)NCC(=O)N[C@@H](CCCCN)C(=O)N[C@@H](CCCCN)C(=O)N[C@@H](CCCCN)C(=O)N[C@@H](CCCCN)C(N)=O)OC(=O)CCCCCCCCCCCCCCC` (mixture of isomers), in test [1], the Activity result is “Dose-dependent effect”.

Consider `CCCCCCCCCCCCCCCC(=O)OCC(CSC[C@H](NC(=O)NCCCCCCCCCCCCCC)C(=O)N[C@@H](CC#N)C(=O)N[C@@H](CCCCN)C(=O)N[C@@H](CCCCN)C(=O)N[C@@H](CCCCN)C(=O)N[C@@H](CCCCN)C(N)=O)OC(=O)CCCCCCCCCCCCCCC` (mixture of isomers), for which the Activity result in test [1] was “Dose-dependent effect”. In test [2], the result was Active.

With `CCCCCCCCCCCCCCCC(=O)OCC(CSC[C@H](NC(=O)NCCCCCCCCCCCCCC)C(=O)N[C@H](CS)C(=O)N[C@@H](CCCCN)C(=O)N[C@@H](CCCCN)C(=O)N[C@@H](CCCCN)C(=O)N[C@@H](CCCCN)C(N)=O)OC(=O)CCCCCCCCCCCCCCC` (mixture of isomers), the outcome in test [3] and in test [2] was inactive.

In the case of `CCCCCCCCCCCCCCCC(=O)OCC(CSC[C@H](NC(=O)NCCCCCCCCCCCCCC)C(=O)N[C@@H](CO)C(=O)N[C@@H](CCCCN)C(=O)N[C@@H](CCCCN)C(=O)N[C@@H](CCCCN)C(=O)N[C@@H](CCCCN)C(N)=O)OC(=O)CCCCCCCCCCCCCCC` (mixture of isomers), in test [1], the Activity result is “Dose-dependent effect”. In addition, in test [2], the outcome was Active.

Take `C=CC[C@@H](NC(=O)[C@H](CSCC(COC(=O)CCCCCCCCCCCCCCC)OC(=O)CCCCCCCCCCCCCCC)NC(=O)NCCCCCCCCCCCCCC)C(=O)N[C@@H](CCCCN)C(=O)N[C@@H](CCCCN)C(=O)N[C@@H](CCCCN)C(=O)N[C@@H](CCCCN)C(N)=O` (mixture of isomers): the outcome in test [3] was inactive.

For the compound `CCCCCCCCCCCCCCCC(=O)OCC(CSC[C@H](NC(=O)NCCCCCCCCCCCCCC)C(=O)N[C@@H](Cc1ccccc1)C(=O)N[C@@H](CCCCN)C(=O)N[C@@H](CCCCN)C(=O)N[C@@H](CCCCN)C(=O)N[C@@H](CCCCN)C(N)=O)OC(=O)CCCCCCCCCCCCCCC` (mixture of isomers), the Activity result in test [1] was “Dose-dependent effect”. Moreover, the outcome in test [2] was inactive.

Consider `CCCCCCCCCCCCCCCC(=O)OCC(CSC[C@H](NC(=O)NCCCCCCCCCCCCCC)C(=O)N[C@@H](CN)C(=O)N[C@@H](CCCCN)C(=O)N[C@@H](CCCCN)C(=O)N[C@@H](CCCCN)C(=O)N[C@@H](CCCCN)C(N)=O)OC(=O)CCCCCCCCCCCCCCC` (mixture of isomers), for which the Activity entry in test [1] was “Dose-dependent effect”. In addition, in test [2], the outcome was inactive.

Regarding `CCCCCCCCCCCCCCCC(=O)OCC(CSC[C@H](NC(=O)NCCCCCCCCCCCCCC)C(=O)N[C@@H](Cc1cccs1)C(=O)N[C@@H](CCCCN)C(=O)N[C@@H](CCCCN)C(=O)N[C@@H](CCCCN)C(=O)N[C@@H](CCCCN)C(N)=O)OC(=O)CCCCCCCCCCCCCCC` (mixture of isomers), the Activity result in test [1] is “Dose-dependent effect”. Also, the result in test [2] was inactive.

Consider `CCCCCCCCCCCCCCCC(=O)OCC(CSC[C@H](NC(=O)NCCCCCCCCCCCCCC)C(=O)NCCC(=O)N[C@@H](CCCCN)C(=O)N[C@@H](CCCCN)C(=O)N[C@@H](CCCCN)C(=O)N[C@@H](CCCCN)C(N)=O)OC(=O)CCCCCCCCCCCCCCC` (mixture of isomers), for which the Activity result in test [1] is “Dose-dependent effect”. Besides, the result in test [2] was inactive.

Consider `CCCCCCCCCCCCCCCC(=O)OCC(CSC[C@H](NC(=O)NCCCCCCCCCCCCCC)C(=O)N[C@@H](CCN)C(=O)N[C@@H](CCCCN)C(=O)N[C@@H](CCCCN)C(=O)N[C@@H](CCCCN)C(=O)N[C@@H](CCCCN)C(N)=O)OC(=O)CCCCCCCCCCCCCCC` (mixture of isomers), for which the Activity entry in test [1] is “Dose-dependent effect”. Also, the result in test [2] was Active.

As to `CCCCCCCCCCCCCCCC(=O)OCC(CSC[C@H](NC(=O)NCCCCCCCCCCCCCC)C(=O)N[C@@H](CCCC)C(=O)N[C@@H](CCCCN)C(=O)N[C@@H](CCCCN)C(=O)N[C@@H](CCCCN)C(=O)N[C@@H](CCCCN)C(N)=O)OC(=O)CCCCCCCCCCCCCCC` (mixture of isomers), the Activity entry in test [1] is “Dose-dependent effect”. In test [2], the result was Active.

Regarding `CCCCCCCCCCCCCCCC(=O)OCC(CSC[C@H](NC(=O)NCCCCCCCCCCCCCC)C(=O)N[C@H](C(=O)N[C@@H](CCCCN)C(=O)N[C@@H](CCCCN)C(=O)N[C@@H](CCCCN)C(=O)N[C@@H](CCCCN)C(N)=O)c1cccs1)OC(=O)CCCCCCCCCCCCCCC` (mixture of isomers), the Activity entry in test [1] was “Dose-dependent effect”.

For `C=CC[C@H](NC(=O)[C@H](CSCC(COC(=O)CCCCCCCCCCCCCCC)OC(=O)CCCCCCCCCCCCCCC)NC(=O)NCCCCCCCCCCCCCC)C(=O)N[C@@H](CCCCN)C(=O)N[C@@H](CCCCN)C(=O)N[C@@H](CCCCN)C(=O)N[C@@H](CCCCN)C(N)=O` (mixture of isomers), in test [1], the Activity entry was “Dose-dependent effect”. The result in test [2] was Active.

With `CCCCCCCCCCCCCCCC(=O)OCC(CSC[C@H](NC(=O)NCCCCCCCCCCCCCC)C(=O)N[C@@H](CC)C(=O)N[C@@H](CCCCN)C(=O)N[C@@H](CCCCN)C(=O)N[C@@H](CCCCN)C(=O)N[C@@H](CCCCN)C(N)=O)OC(=O)CCCCCCCCCCCCCCC` (mixture of isomers), the Activity entry in test [1] is “Dose-dependent effect”. Besides, in test [2], the result was Active.

Regarding `CCCCCCCCCCCCCCCC(=O)OCC(CSC[C@H](NC(=O)NCCCCCCCCCCCCCC)C(=O)N[C@@H](CCC)C(=O)N[C@@H](CCCCN)C(=O)N[C@@H](CCCCN)C(=O)N[C@@H](CCCCN)C(=O)N[C@@H](CCCCN)C(N)=O)OC(=O)CCCCCCCCCCCCCCC` (mixture of isomers), the Activity result in test [1] was “Dose-dependent effect”. Also, in test [2], the outcome was Active.

In the case of `CCCCCCCCCCCCCCCC(=O)OCC(CSC[C@H](NC(=O)NCCCCCCCCCCCCCC)C(=O)N[C@@H](CS)C(=O)N[C@@H](CCCCN)C(=O)N[C@@H](CCCCN)C(=O)N[C@@H](CCCCN)C(=O)N[C@@H](CCCCN)C(N)=O)OC(=O)CCCCCCCCCCCCCCC` (mixture of isomers), the result in test [3] and in test [2] was inactive.

For the compound `CCCCCCCCCCCCCCCC(=O)OCC(CSC[C@H](NC(=O)NCCCCCCCCCCCCCC)C(=O)N[C@@H](CC(N)=O)C(=O)N[C@@H](CCCCN)C(=O)N[C@@H](CCCCN)C(=O)N[C@@H](CCCCN)C(=O)N[C@@H](CCCCN)C(N)=O)OC(=O)CCCCCCCCCCCCCCC` (mixture of isomers), the Activity entry in test [1] was “Dose-dependent effect”. The outcome in test [2] was Active.

Consider `CCCCCCCCCCCCCCCC(=O)OCC(CSC[C@H](NC(=O)NCCCCCCCCCCCCCC)C(=O)N[C@@H](C)C(=O)N[C@@H](CCCCN)C(=O)N[C@@H](CCCCN)C(=O)N[C@@H](CCCCN)C(=O)N[C@@H](CCCCN)C(N)=O)OC(=O)CCCCCCCCCCCCCCC` (mixture of isomers), for which the Activity result in test [1] is “Dose-dependent effect”.
